Data reported in ChEMBL document CHEMBL4715736, “Identification of anticancer agents based on the thieno[2,3-b]pyridine and 1H-pyrazole molecular scaffolds” (2016).

Tests used:
Assay type in all cases: functional
A549 [1] = experiment: Growth inhibition of human A549/ATCC cells assessed as cell growth at 0.01 uM incubated for 48 hrs by sulforhodamine B assay relative to control; settings: read-out: Activity
In short: (§1)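 NCI Developmental Therapeutics Program NCI60 panel. Compounds that were active in the 10 µM one-dose screen went on to dose–response testing. Growth at each concentration is expressed relative to untreated control (100%). GI50 (concentration giving 50% of maximal inhibition of proliferation) and TGI (concentration giving total growth inhibition) were derived from the curves.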

SK-MEL-5 = experiment: Growth inhibition of human SK-MEL-5 cells assessed as cell growth at 0.01 uM incubated for 48 hrs by sulforhodamine B assay relative to control; settings: read-out: Activity
MDA-MB-468 = experiment: Growth inhibition of human MDA-MB-468 cells incubated for 48 hrs by sulforhodamine B assay; settings: for CC50: read-out: LC50 (the source's name)
In short: (§2)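 NCI60 panel at the NCI Developmental Therapeutics Program. Only compounds active in the 10 µM screen went to dose-response testing. GI50, the concentration giving 50% of maximal inhibition of proliferation, and TGI, the concentration giving total growth inhibition, were derived from the dose-response curves.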

OVCAR-4 = experiment: Growth inhibition of human OVCAR-4 cells assessed as cell growth at 0.01 uM incubated for 48 hrs by sulforhodamine B assay relative to control; settings: read-out: Activity
HCC 2998 = experiment: Growth inhibition of human HCC 2998 cells assessed as cell growth at 0.1 uM incubated for 48 hrs by sulforhodamine B assay relative to control; settings: read-out: Activity; in short: as §1
SR = experiment: Growth inhibition of human SR cells assessed as cell growth at 0.01 uM incubated for 48 hrs by sulforhodamine B assay relative to control; settings: read-out: Activity
Malme-3M = experiment: Growth inhibition of human Malme-3M cells assessed as cell growth at 1 uM incubated for 48 hrs by sulforhodamine B assay relative to control; settings: read-out: Activity
COLO 205 [2] = experiment: Growth inhibition of human COLO 205 cells assessed as cell growth at 1 uM incubated for 48 hrs by sulforhodamine B assay relative to control; settings: read-out: Activity; in short: as §1
HCT-15 [3] = experiment: Growth inhibition of human HCT-15 cells incubated for 48 hrs by sulforhodamine B assay; in short: as §2
HCT-116 = experiment: Growth inhibition of human HCT-116 cells assessed as cell growth at 1 uM incubated for 48 hrs by sulforhodamine B assay relative to control; settings: read-out: Activity
HOP-62 = experiment: Growth inhibition of human HOP-62 cells assessed as cell growth at 0.1 uM incubated for 48 hrs by sulforhodamine B assay relative to control; settings: read-out: Activity
Hs-578T = experiment: Growth inhibition of human Hs-578T cells incubated for 48 hrs by sulforhodamine B assay; settings: for CC50: read-out: LC50 (the source's name); in short: as §2
KM12 [4] = experiment: Growth inhibition of human KM12 cells assessed as cell growth at 100 uM incubated for 48 hrs by sulforhodamine B assay relative to control; settings: read-out: Activity
NCI-H322M = experiment: Growth inhibition of human NCI-H322M cells assessed as cell growth at 1 uM incubated for 48 hrs by sulforhodamine B assay relative to control; settings: read-out: Activity
HOP-92 = experiment: Growth inhibition of human HOP-92 cells assessed as cell growth at 100 uM incubated for 48 hrs by sulforhodamine B assay relative to control; settings: read-out: Activity
NCI-H226 = experiment: Growth inhibition of human NCI-H226 cells assessed as cell growth at 1 uM incubated for 48 hrs by sulforhodamine B assay relative to control; settings: read-out: Activity
SK-MEL-2 = experiment: Growth inhibition of human SK-MEL-2 cells incubated for 48 hrs by sulforhodamine B assay
In short: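 NCI DTP 60-line human tumour panel. Dose-response curves were run only for ligands active in the initial 10 µM screen. GI50 (concentration giving 50% of maximal inhibition of proliferation) and TGI (concentration giving total growth inhibition) were derived from these curves.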

MDA-MB-231 = experiment: Growth inhibition of human MDA-MB-231 cells assessed as cell growth at 100 uM incubated for 48 hrs by sulforhodamine B assay relative to control; settings: read-out: Activity
LOX IMVI = experiment: Growth inhibition of human LOX IMVI cells assessed as cell growth at 0.1 uM incubated for 48 hrs by sulforhodamine B assay relative to control; settings: read-out: Activity
M14 = experiment: Growth inhibition of human M14 cells incubated for 48 hrs by sulforhodamine B assay; in short: as §2
ACHN = experiment: Growth inhibition of human ACHN cells incubated for 48 hrs by sulforhodamine B assay; settings: for CC50: read-out: LC50 (the source's name); in short: as §1
A549 [5] = experiment: Growth inhibition of human A549/ATCC cells assessed as cell growth at 0.1 uM incubated for 48 hrs by sulforhodamine B assay relative to control; settings: read-out: Activity; in short: as §1
HCT-15 [6] = experiment: Growth inhibition of human HCT-15 cells assessed as cell growth at 0.1 uM incubated for 48 hrs by sulforhodamine B assay relative to control; settings: read-out: Activity
NCI-H522 = experiment: Growth inhibition of human NCI-H522 cells assessed as cell growth at 0.01 uM incubated for 48 hrs by sulforhodamine B assay relative to control; settings: read-out: Activity
OVCAR-8 = experiment: Growth inhibition of human OVCAR-8 cells assessed as cell growth at 0.01 uM incubated for 48 hrs by sulforhodamine B assay relative to control; settings: read-out: Activity
SF-295 = experiment: Growth inhibition of human SF-295 cells assessed as cell growth at 0.1 uM incubated for 48 hrs by sulforhodamine B assay relative to control; settings: read-out: Activity
COLO 205 [7] = experiment: Growth inhibition of human COLO 205 cells assessed as cell growth at 0.01 uM incubated for 48 hrs by sulforhodamine B assay relative to control; settings: read-out: Activity; in short: as §1
CAKI-1 [8] = experiment: Growth inhibition of human CAKI-1 cells incubated for 48 hrs by sulforhodamine B assay; settings: for CC50: read-out: LC50 (the source's name); in short: as §1
786-0 = experiment: Growth inhibition of human 786-0 cells incubated for 48 hrs by sulforhodamine B assay; settings: for CC50: read-out: LC50 (the source's name); in short: as §1
KM12 [9] = experiment: Growth inhibition of human KM12 cells assessed as cell growth at 1 uM incubated for 48 hrs by sulforhodamine B assay relative to control; settings: read-out: Activity
CAKI-1 [10] = experiment: Growth inhibition of human CAKI-1 cells assessed as cell growth at 1 uM incubated for 48 hrs by sulforhodamine B assay relative to control; settings: read-out: Activity; in short: as §1
UACC-62 = experiment: Growth inhibition of human UACC-62 cells assessed as cell growth at 0.1 uM incubated for 48 hrs by sulforhodamine B assay relative to control; settings: read-out: Activity
PC-3 [11] = experiment: Growth inhibition of human PC-3 cells assessed as cell growth at 0.01 uM incubated for 48 hrs by sulforhodamine B assay relative to control; settings: read-out: Activity
PC-3 [12] = experiment: Growth inhibition of human PC-3 cells assessed as cell growth at 0.1 uM incubated for 48 hrs by sulforhodamine B assay relative to control; settings: read-out: Activity
NCI-H23 = experiment: Growth inhibition of human NCI-H23 cells assessed as cell growth at 0.1 uM incubated for 48 hrs by sulforhodamine B assay relative to control; settings: read-out: Activity

Structure (SMILES): Cc1ccc(NC(=O)c2sc3nc4c(cc3c2N)C(=O)CCC4)cc1C
- growth at 0.01 µM (A549 [1]): 100%
- growth at 0.01 µM (SK-MEL-5): 95%
- GI50 (MDA-MB-468): 0.229 µM
- CC50 (MDA-MB-468): > 100 µM
- growth at 0.01 µM (OVCAR-4): 94%
- growth at 0.1 µM (HCC 2998): 93%
- growth at 0.01 µM (SR): 106%
- growth at 1 µM (Malme-3M): 24%
- growth at 1 µM (COLO 205 [2]): -13%
- GI50 (HCT-15 [3]): 0.486 µM
- LC50 (HCT-15 [3]): > 100 µM
- TGI (HCT-15 [3]): > 100 µM
- growth at 1 µM (HCT-116): 33%
- growth at 0.1 µM (HOP-62): 86%
- GI50 (Hs-578T): 0.356 µM
- TGI (Hs-578T): > 100 µM
- CC50 (Hs-578T): > 100 µM
- growth at 100 µM (KM12 [4]): 9%
- growth at 1 µM (NCI-H322M): 49%
- growth at 100 µM (HOP-92): 2%
- growth at 1 µM (NCI-H226): 68%
- GI50 (SK-MEL-2): 0.463 µM
- LC50 (SK-MEL-2): > 100 µM
- TGI (SK-MEL-2): > 100 µM
- growth at 100 µM (MDA-MB-231): 24%
- growth at 0.1 µM (LOX IMVI): 98%
- GI50 (M14): 0.366 µM
- LC50 (concentration killing 50% of cells) (M14): > 100 µM
- TGI (M14): > 100 µM
- GI50 (ACHN): 0.0239 µM
- TGI (ACHN): > 100 µM
- CC50 (ACHN): > 100 µM
- growth at 0.1 µM (A549 [5]): 98%
- growth at 0.1 µM (HCT-15 [6]): 90%
- growth at 0.01 µM (NCI-H522): 100%
- growth at 0.01 µM (OVCAR-8): 97%
- growth at 0.1 µM (SF-295): 85%
- growth at 0.01 µM (COLO 205 [7]): 101%
- TGI (CAKI-1 [8]): > 100 µM
- CC50 (CAKI-1 [8]): > 100 µM
- GI50 (786-0): 0.614 µM
- TGI (786-0): > 100 µM
- CC50 (786-0): > 100 µM
- growth at 1 µM (KM12 [9]): 24%
- growth at 1 µM (CAKI-1 [10]): 41%

Structure (SMILES): CCc1cccc(C)c1NC(=O)c1sc2nc3c(cc2c1N)C(=O)CCC3
- growth at 0.01 µM (A549 [1]): 96%
- growth at 0.01 µM (SK-MEL-5): 92%
- GI50 (MDA-MB-468): 0.261 µM
- TGI (MDA-MB-468): 60.6 µM
- CC50 (MDA-MB-468): > 100 µM
- growth at 0.01 µM (OVCAR-4): 89%
- growth at 0.1 µM (HCC 2998): 100%
- growth at 0.01 µM (SR): 96%
- growth at 1 µM (Malme-3M): 31%
- growth at 1 µM (COLO 205 [2]): -19%
- growth at 0.1 µM (UACC-62): 88%
- GI50 (HCT-15 [3]): 0.471 µM
- LC50 (HCT-15 [3]): > 100 µM
- TGI (HCT-15 [3]): > 100 µM
- growth at 1 µM (HCT-116): 28%
- growth at 0.1 µM (HOP-62): 92%
- TGI (Hs-578T): > 100 µM
- CC50 (Hs-578T): > 100 µM
- growth at 100 µM (KM12 [4]): 4%
- growth at 1 µM (NCI-H322M): 42%
- growth at 100 µM (HOP-92): -7%
- growth at 0.01 µM (PC-3 [11]): 94%
- growth at 1 µM (NCI-H226): 67%
- growth at 100 µM (MDA-MB-231): 24%
- growth at 0.1 µM (PC-3 [12]): 87%
- growth at 0.1 µM (LOX IMVI): 93%
- growth at 0.1 µM (NCI-H23): 100%
- GI50 (M14): 0.367 µM
- LC50 (concentration killing 50% of cells) (M14): > 100 µM
- TGI (M14): 19.5 µM
- GI50 (ACHN): 0.795 µM
- TGI (ACHN): > 100 µM
- CC50 (ACHN): > 100 µM
- growth at 0.1 µM (A549 [5]): 93%
- growth at 0.1 µM (HCT-15 [6]): 92%
- growth at 0.01 µM (OVCAR-8): 99%
- growth at 0.1 µM (SF-295): 85%
- growth at 0.01 µM (COLO 205 [7]): 96%
- GI50 (CAKI-1 [8]): 0.511 µM
- TGI (CAKI-1 [8]): > 100 µM
- CC50 (CAKI-1 [8]): > 100 µM
- GI50 (786-0): 0.542 µM
- TGI (786-0): > 100 µM
- CC50 (786-0): > 100 µM
- growth at 1 µM (KM12 [9]): 24%
- growth at 1 µM (CAKI-1 [10]): 31%
